Results filed as inconclusive are left out.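 Rule for the calls, unless noted: active = cell viability at or below a set limit in both duplicate runs, the limit being the all-compound median minus 4 SD (cut at about 23% in these data, passing the limit was not always enough); inconclusive = no clear call, values can overlap the other calls; inactive = the rest.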
How the values were obtained:
[1] = OD615 S. cerevisiae growth inhibition, permissive medium, pilot counter-assay, permissive growth control for S. cerevisiae lifespan shortening project (AID 705;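 active = growth inhibition above 25% in both replicates, a cutoff set 3 SD above the mean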); conditions: OD615, 24 h, at 10 µM, active compounds read high
Method in brief: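 System – S. cerevisiae with engineered DeaD lifespan system · Buffer or medium – SC raffinose/galactose permissive medium · Schedule – cells pre-grown 4 h, then 24 h compound exposure, 30 °C humidified · Technique – culture turbidity as optical density at 615 nm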

[2] = Restrictive medium S. cerevisiae growth inhibition, OD615, pilot screen of yeast lifespan reduction project, restrictive growth control (AID 706;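 active = growth inhibition above a set limit, 3 SD over mean compound inhibition, in both replicates, cut at about 43% in these data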;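 note: modified DeaD lifespan yeast strain shifted to restrictive glucose medium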); conditions: OD615, 48 h, at 10 µM, active compounds read high
Method in brief: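 Material: engineered S. cerevisiae DeaD strain / Medium: glucose-based CSMM-D restrictive medium / Compound: single dose of 10 µM compound final, 0.25% DMSO / Timing: 4 h pre-incubation, 48 h exposure at 30 °C / Technique: OD615 absorbance reading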

[3] = viability gain of MRP-1-high H69AR cells under doxorubicin, pilot screen, MRP-1 activator project, CellTiter-Glo, duplicate (AID 807;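 active = viability increase at or above a cutoff of the median across tested compounds plus 3 SD, cut at about 8.5% in these data, passing the limit was not always enough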;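 note: compound pretreatment 18-22 h then 72 h combined with doxorubicin; 0% = doxorubicin alone and 100% = vehicle without doxorubicin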); conditions: H69AR viability with doxorubicin, CellTiter-Glo luminescence; at 10 µM; active compounds read high
[4] = growth suppression of beta-catenin knockout HCT116, pilot screen, human colon tumor cells (AID 823); conditions: CellTiter-Glo, 60 h, at 10 µM, active compounds read low;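 note: 0% = wells killed by 20 µM Hyamine and 100% = untreated DMSO cell wells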
[5] = growth suppression of PTEN-deleted HCT116, pilot screen, cell-based, HCT116 clonal line, CellTiter-Glo (AID 824;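 active = viability at or below 27.92% in each of two runs, the all-compound median minus 4 SD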;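 note: 0% = 20 µM Hyamine control and 100% = vehicle cell control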); conditions: 60 h, at 10 µM, active compounds read low
[6] = inhibitors of the yeast RAM network, pilot screen, dse1pr::URA3 reporter, 5-FOA selection (AID 869;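 active = inhibition over a set limit, the all-compound mean plus 3 SD, in both replicate runs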;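 note: 0% = DMSO wells with no growth and 100% = 10 µM 1-NA-PP1 with full growth; RAM network block rescues cells from 5-FOA so hits raise OD615 growth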); conditions: S. cerevisiae dse1pr::URA3 5-FOA growth, OD615, 2 d; at 10 µM; active compounds read high; strain carries analog-sensitive mutant Cbk1 kinase
[7] = RAM signaling pathway blockade in yeast – S. cerevisiae, Pdr1DBD-CYC8 efflux-inhibited sensitized strain, primary screen (AID 1298;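 active = RAM network inhibition above 8.4% in each of two replicates, 3 SD over the compound average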;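 note: 0% = DMSO untreated cells without growth and 100% = 10 µM 1-NA-PP1 full growth; higher means more yeast growth rescued from 5-FOA killing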); conditions: S. cerevisiae cbk1-as DSE1-URA3 strain, 5-FOA growth OD615, 2 d; at 50 µM; active compounds read high

COc1ccc(S(=O)(=O)Nc2ccc3c(c2)OCO3)cc1C(=O)O
inactive: growth inhibition [1] -4.6% | growth inhibition [2] -5.47% | viability increase [3] -1.95% | viability [4] 93.5% | viability [5] 94.5% | inhibition [6] 0.425% | RAM network inhibition [7] 3.99%

CC(C)CCNC(=O)Cn1c(=O)oc2cc(S(=O)(=O)N3CCc4ccccc43)ccc21
inactive: growth inhibition [1] -6.32% | growth inhibition [2] -5.12% | viability increase [3] -5.87% | viability [4] 71.8% | viability [5] 62.5% | inhibition [6] 1.15% | RAM network inhibition [7] 1.07%

Cc1cc(C)n(C(=O)CCN2C(=O)c3ccccc3C2=O)n1
inactive: growth inhibition [1] -14.3% | growth inhibition [2] 5.39% | viability increase [3] 2% | viability [4] 94.9% | viability [5] 103% | inhibition [6] -0.64% | RAM network inhibition [7] -0.15%

O=C(Nc1ccc(-c2nc3cccnc3s2)cc1)c1ccco1
inactive: growth inhibition [1] -4.68% | growth inhibition [2] 9.91% | viability increase [3] -3.43% | viability [4] 90% | viability [5] 80.4% | inhibition [6] 1.75% | RAM network inhibition [7] -1.95%

CCCCCCNS(=O)(=O)c1nc2nc(C)cc(C)n2n1
inactive: growth inhibition [1] -15.4% | growth inhibition [2] -13.1% | viability increase [3] 2.63% | viability [4] 104% | viability [5] 104% | inhibition [6] 1.35% | RAM network inhibition [7] 1.21%

COc1ccccc1C1N(c2cc(Cl)ccc2OC)C(=O)C2CCCN21 (configuration not stated)
inactive: growth inhibition [1] 8.71% | growth inhibition [2] 3.69% | viability increase [3] -2.83% | viability [4] 98.7% | viability [5] 96.3% | inhibition [6] 0.445% | RAM network inhibition [7] 2.33%

CCN1CCN(CC(O)COc2ccc(C(C)=O)cc2)CC1 (configuration not stated)
inactive: growth inhibition [1] -5.8% | growth inhibition [2] -1.04% | viability increase [3] 0.34% | viability [4] 98.8% | viability [5] 100% | inhibition [6] 0.405% | RAM network inhibition [7] 0.31%

Cc1noc(C)c1S(=O)(=O)NC1CCN(Cc2ccccc2)CC1
inactive: growth inhibition [1] -12.1% | growth inhibition [2] -2.23% | viability increase [3] -0.68% | viability [4] 95.8% | viability [5] 94.1% | inhibition [6] 3.14% | RAM network inhibition [7] 4.49%

Cc1ccc(N2CCN(c3cc(C)nc4nc(C)nn34)CC2)c(C)c1
inactive: growth inhibition [1] -17.8% | growth inhibition [2] 25.7% | viability increase [3] -2.76% | viability [4] 83.3% | viability [5] 75.8% | inhibition [6] -0.325% | RAM network inhibition [7] 2.52%

CC1CCN(CC(=O)N2c3ccccc3CCc3ccccc32)CC1
inactive: growth inhibition [1] -14.5% | growth inhibition [2] -19.2% | viability increase [3] -1.57% | viability [4] 87.5% | viability [5] 90% | inhibition [6] 4.08% | RAM network inhibition [7] 4.24%

O=c1nc2n(c3sc4c(c13)CCC4)Cc1ccccc1-2
inactive: growth inhibition [1] -15.5% | growth inhibition [2] -9.3% | viability increase [3] -2.14% | viability [4] 94.2% | viability [5] 100% | inhibition [6] 1.48% | RAM network inhibition [7] 1.43%

CCN1C(=O)c2ccccc2S(=O)c2ccc(C(=O)NCc3ccccn3)cc21 (configuration not stated)
inactive: growth inhibition [1] -1.77% | growth inhibition [2] -3.51% | viability increase [3] -0.87% | viability [4] 105% | viability [5] 95.7% | inhibition [6] 1.95% | RAM network inhibition [7] -2.39%

CCC1Oc2ccccc2N(CC(=O)NCCCN2CCOCC2)C1=O (configuration not stated)
inactive: growth inhibition [1] -2.59% | growth inhibition [2] 4.67% | viability increase [3] -1.49% | viability [4] 109% | viability [5] 105% | inhibition [6] 1.29% | RAM network inhibition [7] 0.62%

CCCCCOC(=O)NCC(O)c1ccccc1 (configuration not stated)
inactive: growth inhibition [1] -12.5% | growth inhibition [2] -8.97% | viability increase [3] -1.52% | viability [4] 101% | viability [5] 95.5% | inhibition [6] 2.22% | RAM network inhibition [7] 5.59%

CN1CCc2c(sc3c2C(=O)NC(c2ccc(-c4cccc(Cl)c4)o2)N3)C1 (configuration not stated)
inactive: growth inhibition [1] 5% | growth inhibition [2] 3.19% | viability increase [3] -1.49% | viability [4] 97.6% | viability [5] 87.7% | inhibition [6] 1.89% | RAM network inhibition [7] 2.2%

CC(O)CSc1nc2c(c(=O)n(C)c(=O)n2C)n1CCCc1ccccc1 (configuration not stated)
inactive: growth inhibition [1] -7.62% | growth inhibition [2] -5.55% | viability increase [3] 0.66% | viability [4] 101% | viability [5] 96% | inhibition [6] 1.14% | RAM network inhibition [7] 5.17%

COc1ccc(-c2nc(C(N)=O)c3[nH]c(=O)n(-c4ccccc4OC)c3n2)c(OC)c1
inactive: growth inhibition [1] -0.775% | growth inhibition [2] 4.02% | viability increase [3] -4.59% | viability [4] 74.1% | viability [5] 63.2% | inhibition [6] 0.63% | RAM network inhibition [7] 0.1%

CCC(CC)C(=O)Nc1cc(=O)n(C)c(=O)n1C
inactive: growth inhibition [1] -3.07% | growth inhibition [2] 8.82% | viability increase [3] -0.82% | viability [4] 92.8% | viability [5] 87.4% | inhibition [6] 0.18% | RAM network inhibition [7] -2.19%

Cc1oc(-c2cccc(Cl)c2)nc1CN1CCC(C(=O)NCCCN2CCCC2=O)CC1
inactive: growth inhibition [1] -1.65% | growth inhibition [2] -10.2% | viability increase [3] -3.95% | viability [4] 85.8% | viability [5] 93.5% | inhibition [6] 0.59% | RAM network inhibition [7] 2.35%

O=C(Nc1ccc2c(c1)OCO2)C1COc2ccccc2O1 (configuration not stated)
inactive: growth inhibition [1] -13.5% | growth inhibition [2] -5.98% | viability increase [3] -3.15% | viability [4] 91.9% | viability [5] 99.8% | inhibition [6] 2.16% | RAM network inhibition [7] 3.35%

COc1ccccc1N1CCN(c2nc(N)c(C#N)c(CC#N)c2C#N)CC1
inactive: growth inhibition [1] -1.4% | growth inhibition [2] -0.44% | viability increase [3] 2.45% | viability [4] 96.7% | viability [5] 86.3% | inhibition [6] 1.54% | RAM network inhibition [7] 3.57%

CCOc1ccc(NC(=O)C2C3C=CC4(CN(C(C(=O)OC)C(C)C)C(=O)C24)O3)cc1 (configuration not stated)
inactive: growth inhibition [1] -9.79% | growth inhibition [2] 5.85% | viability increase [3] -1.43% | viability [4] 108% | viability [5] 102% | inhibition [6] 1.31% | RAM network inhibition [7] 6.37%

O=C(Cn1cc2c(n1)CCCC2)NC1CCN(Cc2ccccc2)CC1
inactive: growth inhibition [1] 2.67% | growth inhibition [2] 5.09% | viability increase [3] -1.67% | viability [4] 87% | viability [5] 87% | inhibition [6] 0.965% | RAM network inhibition [7] -0.16%

COc1ccc(N2C(=O)CC(c3ccc(OC(C)C)cc3)C2=O)cc1 (configuration not stated)
inactive: growth inhibition [1] -5.08% | growth inhibition [2] -8.6% | viability increase [3] 1.46% | viability [4] 97.9% | viability [5] 104% | inhibition [6] 1.39% | RAM network inhibition [7] 3.45%

Cn1c(=O)[nH]c(=O)c2[nH]c(CN3CCN(Cc4ccccc4)CC3)nc21
inactive: growth inhibition [1] -9.19% | growth inhibition [2] -10% | viability increase [3] -0.77% | viability [4] 104% | viability [5] 99.5% | inhibition [6] 0.395% | RAM network inhibition [7] 1.09%

Cc1ccc2[nH]c(=O)c3cc(C(=O)N4CCN(C(=O)c5ccco5)CC4)sc3c2c1
inactive: growth inhibition [1] 5.33% | growth inhibition [2] 7.05% | viability increase [3] -3.84% | viability [4] 99% | viability [5] 92.3% | inhibition [6] 1.16% | RAM network inhibition [7] 7.89%

Cc1noc(C)c1S(=O)(=O)N1CCC(C(=O)N2CCC(N3CCCCC3)CC2)CC1
inactive: growth inhibition [1] -7.79% | growth inhibition [2] 2.65% | viability increase [3] 0.18% | viability [4] 101% | viability [5] 102% | inhibition [6] 1.78% | RAM network inhibition [7] -0.93%

CC1(C)CC(=O)C=C(NCc2cccnc2)C1
inactive: growth inhibition [1] -4.83% | growth inhibition [2] -11.8% | viability increase [3] -1.4% | viability [4] 92.2% | viability [5] 94.9% | inhibition [6] -0.505% | RAM network inhibition [7] 1.01%

Cc1nc2nc[nH]c2cc1Br
inactive: growth inhibition [1] 5.74% | growth inhibition [2] 6.22% | viability increase [3] -2.75% | viability [4] 97.8% | viability [5] 100% | inhibition [6] 0.705% | RAM network inhibition [7] -0.41%

COc1ccc(CNC(=O)Cn2cc3c(n2)CCCCC3)cc1
inactive: growth inhibition [1] 2.42% | growth inhibition [2] -0.895% | viability increase [3] -2.29% | viability [4] 102% | viability [5] 91.9% | inhibition [6] 0.54% | RAM network inhibition [7] -1.07%

CCOC(=O)COn1c(=O)c(=O)n(O)c2ccccc21
inactive: growth inhibition [1] -14.5% | growth inhibition [2] -14.8% | viability increase [3] -4.99% | viability [4] 87.2% | viability [5] 87.1% | inhibition [6] 1.54% | RAM network inhibition [7] 1.4%

COC(=O)c1ccc(/C=N/n2cnnc2)cc1
inactive: growth inhibition [1] -10.3% | growth inhibition [2] -20% | viability increase [3] -1.44% | viability [4] 101% | viability [5] 89.3% | inhibition [6] 0.79% | RAM network inhibition [7] 4.48%

COC(=O)C1C2C=CC3(CN(c4cccc(Cl)c4)C(=O)C13)O2 (configuration not stated)
inactive: growth inhibition [1] -11.2% | growth inhibition [2] -8.25% | viability increase [3] -1.38% | viability [4] 107% | viability [5] 99.5% | inhibition [6] 1.06% | RAM network inhibition [7] 5.74%

Cc1ccn2cc(-c3ccc(S(=O)(=O)N4CCOCC4)cc3)nc2c1
inactive: growth inhibition [1] -2.96% | growth inhibition [2] 6.53% | viability increase [3] 2.12% | viability [4] 106% | viability [5] 102% | inhibition [6] 1.6% | RAM network inhibition [7] 1.79%

CCn1c(SCC(=O)N2CCOCC2)nc(O)cc1=O
inactive: growth inhibition [1] -6.62% | growth inhibition [2] -12.7% | viability increase [3] -0.84% | viability [4] 105% | viability [5] 103% | inhibition [6] 2.59% | RAM network inhibition [7] 1.54%

COc1ccc(OC)c2sc(NC(=O)C3COc4ccccc4O3)nc12 (configuration not stated)
inactive: growth inhibition [1] -19.7% | growth inhibition [2] -10.6% | viability increase [3] -3.63% | viability [4] 101% | viability [5] 95.6% | inhibition [6] -0.125% | RAM network inhibition [7] 2.87%

From PubChem BioAssay
